Bioassay records as filed in PubChem BioAssay.
An excerpt weighted towards active compounds, which were near 2.9% of everything screened.
MC4R ag barr: activates human MC4R beta-arrestin recruitment; P32245; activation, % at 8.9 µM; U2OS MC4R beta-arrestin complementation, luminescence; percent of melanotan II response, DMSO zero; actives 0.98% (n = 360,000);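 active = activation above a per-plate cutoff, the mean activation of sample wells on that plate plus 3 SD, cut at about 8% in these data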
Target sequence (P32245 whole entry, looked up): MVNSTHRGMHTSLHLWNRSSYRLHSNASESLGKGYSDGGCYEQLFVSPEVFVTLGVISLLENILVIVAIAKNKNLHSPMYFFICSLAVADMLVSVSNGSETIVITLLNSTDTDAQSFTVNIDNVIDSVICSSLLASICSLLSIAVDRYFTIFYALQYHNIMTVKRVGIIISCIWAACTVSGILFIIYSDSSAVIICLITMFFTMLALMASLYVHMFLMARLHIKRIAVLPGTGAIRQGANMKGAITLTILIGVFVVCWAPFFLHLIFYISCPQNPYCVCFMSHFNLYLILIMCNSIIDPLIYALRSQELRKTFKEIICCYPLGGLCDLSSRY
GalR3 antagonist: blocks the human galanin receptor 3. inhibition, % at 3 µM. AID 651719. HEK293 GalR3-CNG cAMP membrane potential fluorescence; galR3 body fused to GalR1 C-terminus. actives 0.44% (n = 360,000);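 active = inhibition above the screen-wide average plus 3 SD, cut at about 13% in these data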;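 note: forskolin and galanin both at EC90 stimulate the cells; cAMP rise reported by CNG channel membrane potential dye signal; 0% = forskolin plus galanin with DMSO and 100% = forskolin alone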
Target sequence (O60755 1-299 limits assumed): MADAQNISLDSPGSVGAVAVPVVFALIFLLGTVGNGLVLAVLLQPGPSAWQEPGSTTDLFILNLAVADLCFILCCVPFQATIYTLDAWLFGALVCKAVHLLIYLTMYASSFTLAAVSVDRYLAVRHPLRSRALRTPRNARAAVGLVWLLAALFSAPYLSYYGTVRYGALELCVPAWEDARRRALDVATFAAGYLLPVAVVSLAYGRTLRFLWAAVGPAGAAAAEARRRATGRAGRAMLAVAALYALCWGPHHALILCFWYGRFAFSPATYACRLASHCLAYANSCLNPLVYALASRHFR
H9c2 TAG inh: triacylglycerol accumulation inhibition; H9c2 cells, Nile Red lipid (TAG) fluorescence; cells loaded with 200 µM oleic acid; inhibition, % at 12.5 µM; actives 0.66% (n = 230,000);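 active = pattern-corrected inhibition of lipid staining of at least 50% with the nuclear-stain viability signal not falling by more than 50%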;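 note: 0% = DMSO wells and 100% = triacsin C control wells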
MC4R antagonist: human MC4R antagonism in cAMP assay | P32245 | MC4R-expressing cells, MTII-stimulated cAMP, LANCE TR-FRET | inhibition, % at 6.5 µM | actives 0.48% (n = 360,000) | AID 540295;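 active = inhibition above its plate's cutoff, the mean of tested wells on that plate plus 3 SD, cut at about 29% in these data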;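 note: 0% = Melanotan II alone and 100% = Melanotan II plus saturating MCL0020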
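Material: human MC4R-expressing U2OS cells. Probe or stimulus: Melanotan II challenge. Dosing: 6.5 µM single dose. Times: 30-min compound, 1-h challenge, 1-h detection, room temperature. Technique: TR-FRET with Eu-cAMP and labeled anti-cAMP, 671 nm. Replication: singlicate.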
Calb FLC: C. albicans growth modulation with fluconazole | C. albicans CaCi-2 + fluconazole, Alamar Blue growth, 48 h | growth inhibition, % (no concentration beside the values) | actives 0.57% (n = 300,000) | AID 1979;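 active = growth inhibition above about 58% in most replicates, limit read from the data, passing the limit was not always enough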;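 note: all wells also contain fluconazole at 8 µg/ml as a sub-toxic cotreatment; 0% = median of DMSO wells and 100% = median of geldanamycin control wells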
Efflux pump inh: inhibitors of Candida antifungal efflux pumps expressed in yeast; actives 0.44% (n = 330,000); S. cerevisiae Candida pump triplex, Nile Red efflux; AID 485275; inhibition, % at 10 µM;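 active = plate passing quality check with inhibition over a set limit, or well fluorescence over plate mean plus 4 SD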;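 note: Nile Red retained in pooled yeast measured as flow cytometry median fluorescence; 0% = buffer negative control and 100% = Enniatin B positive control; higher means more Nile Red kept so more efflux inhibition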
MC4R barr ag: human MC4R beta-arrestin agonism confirmation. activation, % at 8.9 µM. AID 602192. U2OS MC4R beta-arrestin recruitment, luminescence; scaled DMSO 0%, Melanotan II 100%. actives 31% (n = 2,400). shares compounds with MC4R ag barr;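 active = mean activation across replicates above the hit cutoff set in the earlier primary screen, cut at about 8% in these data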
MOR DOR agonist: OPRM1-OPRD1 heterodimer agonism counter-screen; U2OS PathHunter beta-arrestin, beta-gal luminescence; percent of deltorphin B response, DMSO zero; activation, % at 9.2 µM; shares compounds with MC4R ag barr; actives 5.8% (n = 2,400); AID 602194;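 active = mean activation across replicates exceeds the hit threshold derived in the earlier primary screen, cut at about 18% in these data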;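 note: 100% = deltorphin B at 0.9 µM final and 0% = DMSO alone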
The depositor's hits bear a star.

Screening Cc1ccc(NC(=O)c2cc(S(=O)(=O)Nc3ccc(C)cc3)cs2)cc1 returned MC4R ag barr 9.6*, GalR3 antagonist -2.2, H9c2 TAG inh -11.9, MC4R antagonist -3.0, Calb FLC 0.5, Efflux pump inh 0.0, MC4R barr ag 13.3* and MOR DOR agonist 17.2.
For Cc1cccnc1C(c1ccc(F)cc1)N(C)C(=O)C1CCN(CCOc2ccc(Cl)cc2Cl)CC1 (stereo not given) the results were MC4R ag barr 11.1*, GalR3 antagonist -8.1, H9c2 TAG inh 4.7, MC4R antagonist 6.6, MC4R barr ag 18.0* and MOR DOR agonist 10.0.
Screening CCCCc1c(-c2ccccc2F)ncn1CCc1ccccc1OC returned GalR3 antagonist -5.9.
CCOc1cc(CNCCc2ccc(S(N)(=O)=O)cc2)ccc1OCc1ccc(Cl)cc1 was read as MC4R ag barr 12.1*, GalR3 antagonist -8.2, H9c2 TAG inh 67.5*, MC4R antagonist 3.0, Calb FLC 7.6, Efflux pump inh 0.0, MC4R barr ag 70.6* and MOR DOR agonist 58.3*.
COC(=O)c1c(NC(=O)C(C)(C)C)sc2c1CCN(Cc1ccccc1)C2 was read as MC4R ag barr 11.4*, H9c2 TAG inh 22.7, MC4R antagonist -9.1, Calb FLC -5.0, Efflux pump inh 0.0, MC4R barr ag 5.8 and MOR DOR agonist 5.1.
Cn1cnnc1SCC(=O)Nc1ccc2nc(SCc3cccc4ccccc34)sc2c1 was read as MC4R ag barr 9.6*, GalR3 antagonist 4.3, H9c2 TAG inh -3.6, MC4R antagonist 10.4, Calb FLC 0.2, Efflux pump inh -0.1, MC4R barr ag 2.7 and MOR DOR agonist 3.3.
For CCOc1ccc(CNC(=O)C2CCN(c3nnc(C)c4c(C)n(-c5ccc(C)cc5)nc34)CC2)cc1 the results were MC4R ag barr 8.2, GalR3 antagonist -7.2, MC4R antagonist -2.9, Calb FLC -15.1 and Efflux pump inh -0.6.
For COc1ccc2cc3cc(C(=O)Nc4ccc5c(c4)OCCO5)oc3nc2c1 the results were MC4R ag barr 43.2*, GalR3 antagonist -0.4, H9c2 TAG inh 33.8, MC4R antagonist -7.0, Calb FLC 0.0, Efflux pump inh -0.2, MC4R barr ag 8.0 and MOR DOR agonist 6.1.
For OCC1SC(O)C(O)C(O)C1O (stereo not given) the results were GalR3 antagonist -7.5.
`CCC(C)CNC(=O)c1[nH]c(C(F)(F)F)nc1-c1ccccc1` (stereo not given) gave GalR3 antagonist -7.1.
Screening NC(=O)c1ccc(NC(=O)COC(=O)CCN2C(=O)c3ccccc3C2=O)cc1 returned MC4R ag barr 1.0, GalR3 antagonist -6.8, H9c2 TAG inh 5.0, MC4R antagonist 6.2 and Efflux pump inh 0.0.
For FC(F)(F)c1cccc(NC(=S)NC(c2ccccc2)c2ccccc2)c1 the results were MC4R ag barr 10.3*, GalR3 antagonist -1.2, MC4R antagonist 10.5, Calb FLC -34.0, Efflux pump inh -0.1, MC4R barr ag 5.6 and MOR DOR agonist 10.4.
`CC(=O)O[C@H]1[C@@H](O)[C@H](O)[C@H](Oc2c(O)c(C)c3c4c2[C@@H](C)CC[C@@H]4[C@@H](C)C[C@@H]3C=C(C)C)O[C@H]1C` gave MC4R ag barr 1.0, GalR3 antagonist -4.2 and MC4R antagonist 2.5.
COc1ccc(NC2=NC(=S)N(c3cccc(C)c3)C23CCCCC3)cc1 was read as MC4R ag barr -0.8, GalR3 antagonist -3.7, H9c2 TAG inh -6.7, MC4R antagonist 5.4, Calb FLC -5.0 and Efflux pump inh 0.0.
Screening Cc1cc(NC(=O)Cc2c(C)[nH]c3ccccc23)ccc1Oc1cccnc1 returned GalR3 antagonist -7.4.
For CC/C(=N\n1nnnc1Nc1ccccc1)c1ccccc1 the results were MC4R ag barr -1.1, GalR3 antagonist -2.9, H9c2 TAG inh 11.9, MC4R antagonist 0.8, Calb FLC -13.4 and Efflux pump inh 0.0.
Screening CCc1nonc1NC(=O)c1oc2cc(C)c(C)cc2c1C returned MC4R ag barr 11.8*, GalR3 antagonist -8.7, MC4R antagonist 0.6, Calb FLC -3.3, Efflux pump inh -0.1, MC4R barr ag 2.4 and MOR DOR agonist 5.9.
Screening CN(C)c1ccc(NC(=O)/C=C/c2c(Cl)cccc2Cl)cc1 returned MC4R ag barr 10.4*, GalR3 antagonist -3.6, MC4R antagonist 12.9, Calb FLC 1.0, Efflux pump inh -0.1, MC4R barr ag -0.6 and MOR DOR agonist 5.1.
`COc1ccccc1C(CCNCc1ccc(N(C)C)cc1)c1ccc(OC(C)C)cc1` (stereo not given) gave MC4R ag barr 12.9*, GalR3 antagonist -11.1, MC4R antagonist 3.0, Calb FLC 0.5, Efflux pump inh 0.1, MC4R barr ag 8.2 and MOR DOR agonist 28.7*.
For CSc1ccccc1NC(=O)Nc1cccc(Cl)c1Cl the results were MC4R ag barr 15.7*, GalR3 antagonist -4.4, MC4R antagonist -0.6, Calb FLC -11.2, Efflux pump inh 0.0, MC4R barr ag 9.2* and MOR DOR agonist 8.8.
`O=c1[nH]c(Cn2nnc(-c3ccccc3)n2)nc2scc(-c3ccccc3)c12` gave MC4R ag barr 11.8*, GalR3 antagonist -1.4, H9c2 TAG inh -15.9, MC4R antagonist -3.3, Calb FLC 18.0, Efflux pump inh 0.0, MC4R barr ag 1.5 and MOR DOR agonist 6.8.
`CCOc1ccccc1NC(=O)Cn1nnc(-c2ccc(OCC)c(OCC)c2)n1` gave MC4R ag barr 9.7*, GalR3 antagonist -4.1, MC4R antagonist -1.3, Calb FLC 0.8, Efflux pump inh 0.0, MC4R barr ag 3.2 and MOR DOR agonist 4.3.
For CN1NC(=O)c2ccccc2NC1=S the results were GalR3 antagonist -6.2.
For CCc1ccc(OCC(=O)NCCOc2ccccc2)cc1 the results were MC4R ag barr 1.1, GalR3 antagonist -4.2, MC4R antagonist -0.3, Calb FLC 1.4 and Efflux pump inh 0.0.
For C[C@@H]1CN([C@@H](C)CO)C(=O)CCCn2nncc2CO[C@H]1CN(C)Cc1ccc2c(c1)OCCO2 the results were MC4R ag barr 0.0, GalR3 antagonist -6.1, H9c2 TAG inh -7.6 and MC4R antagonist 5.2.
Screening CCNC(=S)NNC(=O)c1ccccn1 returned MC4R ag barr -2.0, GalR3 antagonist 4.9, MC4R antagonist 14.6, Calb FLC 2.6 and Efflux pump inh 0.2.
